# Measured values reported in PubChem BioAssay.
# Activity calls are given as the source filed them.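 Rule for the calls, unless noted: active = NADPH fluorescence slope more negative than the mean of all samples by about 3 SD, 99.7% confidence; inactive = the rest.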
# Assays:
# [1] = inhibitors of TNFa-induced NFkB p65 translocation, primary screen, imaging, HUVEC, MLSMR starter and 10KST1 sets (AID 438;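 active = inhibition above 20% together with a positive visual image hit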;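 note: compound added about 3h40 before a 20 min TNFalpha stimulation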;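 for inhibition: signal is the nuclear over cytoplasmic p65 intensity ratio per well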); details: HUVEC TNFa-induced p65 nuclear translocation; cell count: measured here: nuclei count (cytotoxicity indicator), at 2.08 µM; inhibition: at 2 µM, stronger effect = higher value, 0% TNFa-plus-vehicle, 100% no-TNFa wells
# [2] = endothelial E-selectin expression blockers – imaging, HUVEC, immunofluorescence, MLSMR starter and 10KST1 sets, primary screen (AID 487;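 active = visually confirmed hit in the image check and inhibition above 20%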;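 for inhibition: signal is fraction of cell area covered by stained E-selectin grains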;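 for nuclei count: 100% = median nuclei count of all wells on the same plate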); details: HUVEC TNFalpha-induced E-selectin immunofluorescence imaging, at 2 µM; inhibition: stronger effect = higher value; nuclei count: measured here: cell number, toxicity
# [3] = Primary imaging screen for DUSP6 inhibitors that restore phospho-Erk in transfected HeLa cells, chemical complementation (AID 609;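 active = compounds giving at least 50% inhibition in the cell-based MKP-3 phosphatase rescue imaging test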;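 for inhibition: phospho-Erk level distribution per well compared with pooled transfected vehicle control wells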); details: HeLa MKP-3 transfected, phospho-Erk imaging KS statistic, at 10 µM, cells stimulated with TPA for 15 min
# [4] = biological target: Dual specificity protein phosphatase 6 (Homo sapiens) (UniProt Q16828); test: as above; details: HeLa MKP-3 transfected, phospho-Erk imaging KS statistic; at 10 µM; stronger effect = higher value; cells stimulated with TPA for 15 min
# [5] = biological target: Voltage-gated potassium channel subunit beta-2 (Rattus norvegicus) (UniProt P62483); test: inhibitors of rat Kvbeta2 reductase activity – biochemical, NADPH fluorescence, primary screen (AID 622;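 active = fluorescence slope higher than the sample average by over 3 SD, cut at about -0.22 in these data, passing the limit was not always enough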;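 note: slope of raw intensity against log time taken from 70 to 1610 s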); details: recombinant KvBeta, 4-cyanobenzaldehyde reduction, at 10 µM, stronger effect = higher value
# [6] = biological target: Voltage-gated potassium channel subunit beta-2 (Rattus norvegicus) (UniProt P62483); test: enhancers of rat Kvbeta2 NADPH turnover – biochemical, NADPH fluorescence, primary screen (AID 623); details: Recombinant KvBeta, NADPH fluorescence decrease slope, 10 min; at 10 µM; stronger effect = lower value;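 note: fluorescence intensity change per second fitted from 20 to 320 s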
# [7] = biological target: Alpha-2C adrenergic receptor (Homo sapiens) (UniProt P18825); test: compounds altering alpha2C-coupled GIRK flux – cell-based, HEK293 alpha2C/GIRK1/2, thallium flux, primary screen (AID 624;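 active = fluorescence slope after compound addition differing from the mean of all screened samples at 99.7% confidence, in either direction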;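 note: slope of fluorescence ratio to pre-addition baseline per second over 15 to 24 s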); details: thallium flux BTC fluorescence, at 10 µM, actives lie on both sides
# [8] = inhibitors of larval lipid processing in zebrafish, primary screen, whole organism, PED6 fluorescence, gall bladder and intestine (AID 686;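 active = a full or partial loss of lipid-probe fluorescence in the fish gall bladder, intestine or both, judged by eye; inactive = no fluorescence loss, or compound toxic to the fish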;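 note: larvae 5 to 7 days old with five fish per well; signal comes from phospholipase A2 cleavage of quenched PED6 carried via bile; overnight exposure to compound and PED6 before scoring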); details: Zebrafish larvae PED6 lipid processing, fluorescence scoring; screened at 20 µM (by protocol)
# Summary of the method: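 system = live zebrafish larvae aged 5-7 days, whole organism | probe or stimulus = ingested quenched lipid PED6 at 100 nM | doses = 20 µM single dose | timing = overnight exposure | detection = fluorescence microscopy with visual scoring of gall bladder and intestine | read-out = visual per-well fluorescence inhibition score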
# [9] = loss of swimming-algae plug formation – whole organism, Chlamydomonas reinhardtii, WT vs cilia-less mutant, absorbance, 96-well, primary screen (AID 463189;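 active = inhibition at or above 50% relative to wild type and mutant plate controls; inactive = inhibition below 50%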;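 note: 0% = wild type cc124 cells in DMSO and 100% = ciliumless bld1 mutant cells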); details: Chlamydomonas reinhardtii gravitaxis, OD600 absorbance, 2 days; at 10 µM; stronger effect = higher value
# [10] = measured here: cell density z-score
# [11] = measured here: nuclear c-Myc green intensity z-score
# [12] = measured here: nuclear pErk red intensity z-score, stronger effect = higher value
# Dual specificity protein phosphatase 6 (Homo sapiens), sequence (Q16828 whole entry, looked up): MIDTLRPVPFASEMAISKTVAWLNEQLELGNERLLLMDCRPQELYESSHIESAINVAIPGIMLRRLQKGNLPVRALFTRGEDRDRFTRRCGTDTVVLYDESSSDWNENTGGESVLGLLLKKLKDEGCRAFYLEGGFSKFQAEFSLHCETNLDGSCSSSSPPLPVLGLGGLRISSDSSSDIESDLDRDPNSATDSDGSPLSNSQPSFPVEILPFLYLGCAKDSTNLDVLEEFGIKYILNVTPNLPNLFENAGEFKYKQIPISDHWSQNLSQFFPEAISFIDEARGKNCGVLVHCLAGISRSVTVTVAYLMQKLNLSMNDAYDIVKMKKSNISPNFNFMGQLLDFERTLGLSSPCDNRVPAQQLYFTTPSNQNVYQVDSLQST
# Voltage-gated potassium channel subunit beta-2 (Rattus norvegicus), sequence (P62483 whole entry, looked up): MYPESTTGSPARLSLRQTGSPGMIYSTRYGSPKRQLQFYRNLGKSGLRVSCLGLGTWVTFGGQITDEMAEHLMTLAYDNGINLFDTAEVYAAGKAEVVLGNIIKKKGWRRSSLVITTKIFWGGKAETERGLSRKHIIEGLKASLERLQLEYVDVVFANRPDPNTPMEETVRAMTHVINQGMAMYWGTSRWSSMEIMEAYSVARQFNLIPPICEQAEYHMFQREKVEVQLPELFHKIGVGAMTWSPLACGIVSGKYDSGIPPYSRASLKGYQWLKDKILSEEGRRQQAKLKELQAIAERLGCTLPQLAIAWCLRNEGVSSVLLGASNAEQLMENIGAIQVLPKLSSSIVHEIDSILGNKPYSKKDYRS
# Alpha-2C adrenergic receptor (Homo sapiens), sequence (P18825 whole entry, looked up): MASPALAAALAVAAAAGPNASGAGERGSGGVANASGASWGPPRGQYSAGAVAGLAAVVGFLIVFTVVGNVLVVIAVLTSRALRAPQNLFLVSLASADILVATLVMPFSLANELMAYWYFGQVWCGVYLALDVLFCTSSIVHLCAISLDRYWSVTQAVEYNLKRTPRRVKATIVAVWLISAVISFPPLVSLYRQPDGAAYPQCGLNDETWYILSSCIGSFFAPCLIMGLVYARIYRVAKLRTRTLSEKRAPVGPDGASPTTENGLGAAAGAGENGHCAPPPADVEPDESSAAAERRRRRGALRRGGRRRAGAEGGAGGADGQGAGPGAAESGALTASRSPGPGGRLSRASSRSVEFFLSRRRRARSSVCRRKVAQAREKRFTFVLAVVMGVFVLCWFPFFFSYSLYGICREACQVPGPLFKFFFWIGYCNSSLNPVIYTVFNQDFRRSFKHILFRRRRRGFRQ
SMILES,cell count [1],inhibition [1],inhibition [2],nuclei count [2] [%],"z-score [3, 10]","z-score [3, 11]","z-score [3, 12]",inhibition [4],fluorescence slope [5],NADPH fluorescence slope [6],slope [7],outcome [8],inhibition [9]
COC(=O)c1ccn(C(=O)c2ccc(Cl)cc2)n1,646,-1.4% (inactive),-13.4% (inactive),147,1.7,-0.283,1.25,-2.91% (inactive),-0.519 (inactive),-4e-05 (inactive),0.00635 (inactive),inactive,6.37% (inactive)
N#CCSc1nc2sc3c(c2c(=O)n1C1CCCCC1)CCCC3,651,-21.9% (inactive),9.7% (inactive),167,-0.927,0.708,1.09,3.56% (inactive),-0.354 (inactive),-1.5e-05 (inactive),0.00554 (inactive),inactive,-20.7% (inactive)
COc1cccc(/C(O)=C2/C(=O)C(=O)N(CCN(C)C)C2c2ccc(Br)cc2)c1 (stereo unspecified),321,18.1% (inactive),14.2% (inactive),102,0.101,1.46,-0.618,-12.3% (inactive),-0.456 (inactive),7.9e-06 (inactive),0.00697 (inactive),,28.7% (inactive)
O/N=C1\CCc2cc(Cl)ccc21,384,-4% (inactive),-24.4% (inactive),101,-3.01,0.785,-0.837,-0.159% (inactive),-0.48 (inactive),-0.000244 (inactive),0.0047 (inactive),inactive,-12.6% (inactive)
CCCCOc1ccc(C)cc1CN(CCO)CCO,552,-8% (inactive),-87% (inactive),111,-1.69,-0.122,-1.5,1.9e-07% (inactive),-0.506 (inactive),-1.2e-05 (inactive),0.0065 (inactive),inactive,-2.14% (inactive)
COc1ccc(OC)c(C2/C(=C(/O)c3ccc(C)cc3)C(=O)C(=O)N2Cc2ccco2)c1 (stereo unspecified),561,-1.8% (inactive),-18.5% (inactive),143,1.28,0.438,0.373,-7.86% (inactive),-0.568 (inactive),-1.3e-05 (inactive),0.00557 (inactive),inactive,-7.49% (inactive)
COc1ccc(CCNc2nc3c(c(=O)n(C)c(=O)n3C)n2C)cc1OC,604,-9.9% (inactive),-63.1% (inactive),146,1.46,-0.0832,0.95,-4.27% (inactive),-0.425 (inactive),-6e-05 (inactive),0.00693 (inactive),inactive,-4.62% (inactive)
COc1c(O)ccc2cnn(-c3ccccc3C)c(=O)c12,557,-2.9% (inactive),-53.4% (inactive),180,-1.01,0.966,0.382,9.61% (inactive),-0.35 (inactive),-1.2e-05 (inactive),0.00472 (inactive),inactive,1.71% (inactive)
ONC(=Nc1ccccc1)C(=Nc1ccccc1)NO,348,-0.3% (inactive),-28.3% (inactive),100,1.37,1.46,0.663,17% (inactive),-0.542 (inactive),-6e-05 (inactive),0.00535 (inactive),inactive,25.5% (inactive)
Cc1coc2c(O)cc3c(c12)OC1(N2CCCCC2)C(=O)NCCCC31 (stereo unspecified),537,-25.4% (inactive),-78.3% (inactive),144,-0.8,0.13,2.15,-15% (inactive),-0.515 (inactive),-4.3e-05 (inactive),0.00313 (inactive),inactive,19.5% (inactive)
CCOC(=O)C1CCCN(c2nc3ccccc3nc2C(C#N)C(=O)OC(C)C)C1 (stereo unspecified),547,-8.3% (inactive),14.3% (inactive),143,-1.02,0.486,-0.3,-7.86% (inactive),-0.504 (inactive),-3.6e-05 (inactive),0.00207 (inactive),inactive,25.2% (inactive)
O=S1(=O)C[C@@H](N2CCOCC2)[C@H](N2CCOCC2)C1,513,3.1% (inactive),-110% (inactive),133,-0.578,0.935,0.179,-3.5% (inactive),-0.462 (inactive),-7.3e-05 (inactive),0.00558 (inactive),inactive,3.28% (inactive)
Cc1ccc(C2CC(C(F)(F)F)n3ncc(C(N)=O)c3N2)cc1 (stereo unspecified),506,-1.3% (inactive),4.8% (inactive),124,-0.204,-0.144,1.07,-7.79% (inactive),-0.5 (inactive),-8.2e-05 (inactive),0.00506 (inactive),inactive,16.3% (inactive)
CCOC(=O)c1c(C)cccc1OCC(N)=O,638,-2.3% (inactive),13.5% (inactive),175,-0.228,-0.623,1.22,-0.159% (inactive),-0.487 (inactive),-0.000164 (inactive),0.0049 (inactive),inactive,-5.84% (inactive)
CCOc1cccc(-c2nn3c(-c4ccco4)nnc3s2)c1,591,-18.9% (inactive),-310% (inactive),153,-0.574,-0.476,-0.496,-4.27% (inactive),-0.409 (inactive),-0.00014 (inactive),0.00461 (inactive),inactive,17.2% (inactive)
Cc1c(CCC#N)c(N2CCCCC2)n2c(nc3ccccc32)c1C#N,547,-20.4% (inactive),-116% (inactive),155,0.117,-1.2,-0.217,-6.06% (inactive),-0.341 (inactive),-2.7e-05 (inactive),0.00724 (inactive),inactive,4.74% (inactive)
COC(=O)c1ccc(C(=O)OC)c(NC(=O)c2cc3ccccc3o2)c1,641,-12.1% (inactive),15.1% (inactive),175,2.88,-0.375,-1.4,6.51% (inactive),-0.377 (inactive),-5.2e-05 (inactive),0.00547 (inactive),inactive,-2.3% (inactive)
C=CCOC(=O)C1=C(C)NC(SCC(=O)N(CC)CC)=C(C#N)C1c1ccccc1 (stereo unspecified),348,-0.8% (inactive),-27.9% (inactive),140,1.19,0.414,-0.822,-0.584% (inactive),-0.405 (inactive),-1.3e-05 (inactive),0.00552 (inactive),inactive,4.36% (inactive)
CC(C)OC(=O)CC1=NC(=O)CS1,693,-4% (inactive),-27.6% (inactive),175,-0.0687,-1.07,0.103,-0.624% (inactive),-0.423 (inactive),-4.2e-05 (inactive),0.00582 (inactive),inactive,-2.62% (inactive)
